ERAP1 inh: blocks human ERAP1 aminopeptidase activity | Q9NZ08 | recombinant ERAP1, Leu-AMC fluorescence, 60 min | inhibition, % at 10.7 µM | 340,000 compounds, 0.15% hits | AID 652197;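 active = mean replicate inhibition of at least 30%, or all replicates individually reaching that 30% level; inactive = mean below 30% and not every replicate reaching it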;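 also: 0% = neutral control wells and 100% = L-leucinethiol positive control wells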
S100A4 MyoIIA: S100A4-myosin IIA interaction inhibition. inhibition, % at 10.7 µM. AID 652163. 360,000 compounds, 0.14% hits. P26447. S100A4/TAMRA-MyoIIA peptide fluorescence polarization;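 active = mean inhibition of at least 70% across replicates, with every replicate also reaching that level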
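Material: S100A4 monomer protein | Medium: HEPES pH 7.2 with CaCl2, KCl, NaCl, DTT, Triton | Reagent: Labelled myosin peptide probe, 5 nM | Doses: One dose per compound | Times: 5 min incubation before reading | Benchmarks: Neutral control DMSO, positive control TFP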
SIRT5 inh: inhibitors of human sirtuin-5 desuccinylase; Q9NXA8; Purified SirT5, succinyl-peptide AMC, trypsin-coupled fluorescence; inhibition, % at 15 µM; 330,000 compounds, 1.1% hits; AID 652115; in the data active = inhibition above about 15%
CAL PDZ FP-1: inhibitors of human CAL PDZ peptide binding. purified CAL PDZ, TMR-peptide fluorescence polarization, 1 h. inhibition, % at 20 µM. 330,000 compounds, 0.02% hits. AID 504414;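 active = highest replicate inhibition of at least 40%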;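 also: plate controls were DMSO neutral control wells for no effect and unlabeled competitor peptide control wells for full effect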
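Material – purified CerCALP PDZ construct · Detection – FP readout, S and P plane fluorescence · Measure – percent inhibition from loss of millipolarization · Controls – unlabelled peptide for full inhibition, DMSO wells as neutral · Probe or stimulus – TMR-labelled reporter peptide T*-PRC34 bound in PDZ groove · Times – 1 h at RT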
DENV2 CPE rescue: DENV2-induced cell death inhibition | DENV2-infected cells, cytopathic effect rescue, plate reader | AID 651640 | CPE inhibition, % at 9.99 µM | 350,000 compounds, 1.7% hits; in the data active = CPE inhibition above about 20%, passing the limit was not always enough; tested in BHK-21 cells;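 also: 0% = median of neutral control wells and 100% = median of positive control wells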
CAL PDZ FP-2: CAL PDZ (human) peptide binding inhibition | 300,000 compounds, 0.92% hits | purified CAL PDZ, TMR-peptide fluorescence polarization, 1 h | Q9HD26 | inhibition, % at 24.9 µM;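 active = mean inhibition of at least 30% with at least half of replicates also reaching 30%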;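 also: 0% = DMSO neutral control and 100% = excess unlabeled competitor peptide PRC23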
The depositor's hits bear a star; ? = inconclusive; . = no result shown; + = active, no number; ! = not active in a repeat. Rows were chosen to be rich in hits. Some 2.9% of all compounds tested hit in one or more screens of this group.

SMILES | ERAP1 inh | S100A4 MyoIIA | SIRT5 inh | CAL PDZ FP-1 | DENV2 CPE rescue | CAL PDZ FP-2
Cc1cccc(NC(=O)N2CCCC(CNC(=O)c3ccccc3Cl)C2)c1C (stereo unspecified) | 4 | 3 | 31* | -1 | 8 | -4
Cc1nc(C(F)(F)F)ccc1C(=O)N1CCC1(C)C(=O)NCc1ccc(Cl)cc1 (stereo unspecified) | 1 | 3 | -1 | . | 69* | .
CC(C)c1ccc(NC(=O)Nc2nc(C(C)N)cs2)cc1 (stereo unspecified) | 3 | -5 | . | . | -10 | .
O=C(O)C[C@@H]1C[C@@H]2c3cc(NS(=O)(=O)c4ccccc4)ccc3O[C@@H]2[C@H](CO)O1 | 1 | 6 | 0 | . | -4 | .
Cc1ccccc1S(=O)(=O)N[C@H]1CC[C@H](CCNS(=O)(=O)c2cccc(F)c2)O[C@@H]1CO | 0 | -2 | -2 | . | -2 | .
Cc1noc(C)c1COc1ccc(C(=O)N2CCN(S(=O)(=O)c3cccc(F)c3)CC2)cc1 | -7 | -6 | 28* | 0 | 1 | .
O=C(C1CCC1)N1CC2(C1)[C@@H](c1ccccc1)[C@@H](CO)N2C(=O)c1cccnc1 | 3 | 5 | 11 | . | 0 | .
Cc1noc(C)c1S(=O)(=O)Nc1ccc2c(c1)C(=O)N([C@H](C)CO)C[C@@H](C)[C@@H](CN(C)C(=O)Cc1ccccc1)OCCCC[C@H](C)O2 | 1 | 1 | -1 | . | 3 | .
COC(=O)c1ccccc1-c1c2ccc(=N)cc-2oc2cc(N)ccc12 | 9 | + | 2 | 109* | 0 | .
COc1ccccc1S(=O)(=O)N(C)C[C@@H]1Oc2cc(C#CCC(C)C)ccc2S(=O)(=O)N([C@H](C)CO)C[C@@H]1C | 8 | 23 | 23*! | . | ? | .
O=C(NC1CCCCC1)N[C@H]1C=C[C@@H](CC(=O)N2CCOCC2)O[C@H]1CO | 1 | 2 | 3 | . | ? | .
Cc1noc(C)c1C(=O)N(C)C[C@@H]1OCc2ccccc2-c2c(n(C)c3ccccc23)C(=O)N([C@@H](C)CO)C[C@H]1C | 1 | 2 | 1 | . | 1 | .
CCCNC(=O)N1CC2(C1)[C@H](c1ccccc1)[C@H](CO)N2Cc1cccc(F)c1 | -5 | 1 | 24* | . | -6 | .
O=C(Cc1ccccc1)N1CC[C@H]2[C@H](CO)Nc3ccc(C#Cc4cccc(F)c4)cc3[C@H]21 | 1 | -1 | 6 | . | 3 | .
CNC[C@H]1Oc2ccc(NC(=O)Nc3ccc(F)cc3)cc2CC(=O)N([C@H](C)CO)C[C@@H]1C | 1 | -28 | 36* | . | -4 | .
C[C@@H]1CN([C@H](C)CO)C(=O)c2cc(NS(C)(=O)=O)ccc2O[C@@H](C)CCCCO[C@@H]1CN(C)Cc1ccc2c(c1)OCO2 | -3 | 61 | -3 | . | -2 | .
O=C(Nc1ccncc1)Nc1ccc(Cl)cc1Cl | -5 | 29 | 0 | -5 | 71* | -1
O=C(c1ccccn1)N1C[C@@H]2[C@H](c3ccccc31)[C@@H](CO)N2C(=O)c1ccccn1 | . | . | . | . | 69* | .
Cc1ccccc1CN1C(=O)CN(S(C)(=O)=O)CC1(C)C(=O)Nc1c(C)cccc1C (stereo unspecified) | -1 | -7 | -2 | . | 1 | .
Cc1ccc(S(=O)(=O)Nc2cccc3c2O[C@@H](CN(C)CC2CCCCC2)[C@@H](C)CN([C@H](C)CO)C3=O)cc1 | -4 | 2 | 1 | . | ? | .
Cc1ccc(S(=O)(=O)N(C)C[C@H]2OCCCC[C@H](C)Oc3ccc(NS(=O)(=O)c4ccc(Cl)cc4)cc3C(=O)N([C@@H](C)CO)C[C@H]2C)cc1 | 0 | -2 | 26* | . | ? | .
COc1ccc(S(=O)(=O)Nc2ccc3c(c2)C(=O)N([C@@H](C)CO)C[C@H](C)[C@@H](CN(C)Cc2ccccc2)OCCCC[C@H](C)O3)cc1 | . | . | . | . | -2 | .
Cc1ccc(COC(=O)CCc2nc3ccccc3c(=O)[nH]2)cc1 | . | . | . | -1 | . | -3
Cc1nn(CC(=O)N2CC(=O)Nc3ccccc32)c(C)c1[N+](=O)[O-] | -4 | 0 | 1 | 1 | -3 | 63*
Cc1cc2nc(SC(C)C(=O)O)[nH]c2cc1C (stereo unspecified) | . | . | . | -3 | . | +
SMILES | ERAP1 inh | S100A4 MyoIIA | SIRT5 inh | CAL PDZ FP-1 | DENV2 CPE rescue | CAL PDZ FP-2
Cc1noc(C)c1S(=O)(=O)Nc1ccc2c(c1)C(=O)N([C@H](C)CO)C[C@H](C)[C@@H](CN(C)Cc1ccc3c(c1)OCO3)O2 | 1 | 1 | 4 | . | 9 | .
Cc1noc(C)c1S(=O)(=O)N(C)C[C@H]1OCCCC[C@H](C)Oc2ccc(NC(=O)NC(C)C)cc2C(=O)N([C@H](C)CO)C[C@@H]1C | 4 | -8 | -4 | . | 102* | .
Cc1ccc(S(=O)(=O)Nc2cc3c(cc2N2CCOCC2)n(C)c(=O)c(=O)n3C)cc1 | 0 | 0 | 1 | 0 | -3 | 36*
COc1ccc(N2c3ccccc3CN(Cc3ccccc3)CC2Cc2cc(OC)c(OC)c(OC)c2)cc1 (stereo unspecified) | -2 | -5 | . | . | -7 | .
C[C@@H]1CN([C@@H](C)CO)C(=O)c2cc(NS(=O)(=O)c3ccc(Cl)cc3)ccc2O[C@@H](C)CCCCO[C@@H]1CN(C)Cc1ccccc1 | 0 | -1 | 18* | . | -6 | .
C[C@@H]1CN([C@H](C)CO)C(=O)c2cc(NC(=O)Nc3ccc(F)cc3)ccc2O[C@@H](C)CCCCO[C@@H]1CN(C)S(=O)(=O)c1cccs1 | 0 | -8 | 7 | . | 21* | .
COc1ccc(NC(=O)Nc2ccc3c(c2)C(=O)N([C@H](C)CO)C[C@@H](C)[C@@H](CN(C)S(=O)(=O)c2ccccc2)OCCCC[C@H](C)O3)cc1 | -2 | -6 | 13 | . | -1 | .
CCCNc1nc2nc3ccccn3c(=O)c2cc1C(=O)NCCN1CCOCC1 | 58* | -3 | -20 | 0 | 1 | 9
Cc1noc(C)c1NC(=O)N(C)C[C@H]1Oc2ccc(NC(=O)Cc3ccccc3)cc2CC(=O)N([C@@H](C)CO)C[C@H]1C | . | . | -8 | . | 54* | .
COc1ccc(CN(C)C[C@@H]2OCCCC[C@H](C)Oc3ccc(NC(=O)Cc4ccccc4)cc3C(=O)N([C@@H](C)CO)C[C@H]2C)cc1 | . | . | . | . | 27* | .
C[C@H]1CN([C@@H](C)CO)C(=O)c2cc(NS(=O)(=O)c3ccc(Cl)cc3)ccc2O[C@@H]1CN(C)C(=O)Nc1cccc2ccccc12 | 1 | -2 | 6 | . | 3 | .
Cc1nnc(NC(=O)c2cc3ccccc3o2)s1 | 2 | 3 | 4 | -2 | 0 | -4
C[C@H](CO)N1C[C@H](C)[C@@H](CN(C)CC2CCCCC2)OCCCC[C@H](C)Oc2ccc(NS(=O)(=O)c3ccc(F)cc3)cc2C1=O | 1 | -5 | 8 | . | -7 | .

Assay outcomes as filed in PubChem BioAssay.
